Data set [1] can be described thus: Antiproliferative activity against human Kelly cells after 72 hrs by CellTiter-Glo luminescent cell viability assay. Format: functional, cell-based. The essentials: (§1)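 1×10^3 cells/well, allowed to attach 24 h, then exposed 72 h to 0.05-20 µM drug. Viability by ATP luminescence (CellTiter-Glo) relative to untreated controls with medium correction. IC50 read from log-concentration survival curves, independent triplicates. Kelly-WT and doxorubicin-selected Kelly-ADR (tenfold resistant) cultured in RPMI1640 with 10 % FCS, 2 mM glutamine and pen/strep at 37°C, 5 % CO2.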
(Cellular ATP, detected with luciferase, serves as a proxy for viable cell number.)

Data set [2] can be described thus: Binding affinity to Cy5-labelled-36 base pair double stranded DNA (unknown origin) measured under infrared laser light by microscale thermophoresis. The essentials: (§2)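 Microscale thermophoresis: 50 nM Cy5-labeled DNA titrated with ligand in 50 mM Tris pH 6.5, 15 mM NaCl, 10 mM MgCl2, 0.05 % Tween 20. IR laser at 10 % intensity, starting from room temperature. Fluorescence signals fitted assuming 1:1 binding to give Ka/EC50.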
(In general: Microscale thermophoresis detects binding through changes in fluorescence in a small temperature gradient.)

A short description of data set [3]: Drug uptake in cytosol of adriamycin-resistant human Kelly cells at 10 uM after 72 hrs by fluorescence confocal microscopic method. Format: ADME. In short, it runs like this:
(§3)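 Live Kelly-WT or Kelly-ADR cells (1×10^4/well) exposed to 10 µM drug for 24 or 72 h at 37°C, 5 % CO2. Imaged by confocal laser scanning microscopy with a 63× water objective. Red signal is anthracycline-associated fluorescence.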

The nature of data set [4]: Drug uptake in nucleus of human adriamycin-resistant Kelly cells at 10 uM after 24 hrs by fluorescence confocal microscopic method. Format: ADME. The essentials:
as §3

The nature of data set [5]: Antiproliferative activity against human adriamycin-resistant Kelly cells after 72 hrs by CellTiter-Glo luminescent cell viability assay. The class given is functional, cell-based. The essentials: as §1
A short description of data set [6]: Drug uptake in human Kelly cells at 10 uM after 24 hrs by fluorescence confocal microscopic method. The class given is ADME, cell-based. In short, it runs like this: as §3
Data set [7] in a line: Drug uptake in nucleus of adriamycin-resistant human Kelly cells at 10 uM after 72 hrs by fluorescence confocal microscopic method. Format: ADME. In short, it runs like this:
as §3

Data set [8] can be described thus: Drug uptake in human adriamycin-resistant Kelly cells at 10 uM after 24 hrs by fluorescence confocal microscopic method. Format: ADME, cell-based. The essentials: as §3
The nature of data set [9]: Drug uptake in human Kelly cells at 10 uM after 72 hrs by fluorescence confocal microscopic method. The class given is ADME, cell-based. The essentials: as §3
Data set [10] can be described thus: Drug uptake in nucleus of human Kelly cells at 10 uM after 72 hrs by fluorescence confocal microscopic method. The class given is ADME. In short, it runs like this:
as §3

Data set [11] in a line: Binding affinity to Cy5-labelled-12 base pair double stranded DNA (unknown origin) measured under infrared laser light by microscale thermophoresis. In short, it runs like this:
as §2

Another data set deals with MCF7. Nature of the data set: Antiproliferative activity against human MCF7 cells after 72 hrs by CellTiter-Glo luminescent cell viability assay. The class given is functional, cell-based. The conditions noted are these: MCF7, 72 h.
Data set [12] in a line: Potency index, ratio of doxorubicin EC50 to compound EC50 for binding affinity to Cy5-labelled-36 base pair double stranded DNA (unknown origin).
Data set [13] in a line: Potency index, ratio of doxorubicin Ka to compound Ka for binding affinity to Cy5-labelled-36 base pair double stranded DNA (unknown origin).
Data set [14] can be described thus: Drug level treated with (S,S,R,S,S,S,E)-N,N'-((6S,9S,12S,15S,18S,21S,24S,27S)-30-acetamido-1-amino-6-carbamoyl-9,12,15,18,21,24,27-heptakis(3-guanidinopropyl)-1-imino-8,11,14,17,20,23,26,29,37-nonaoxo-32,33-dithia-2,7,10,13,16,19,22,25,28,36-decaazadotetracontane-38,42-diyl)bis(2-((E)-1-((2S,4S)-4-((2R,4S,5S,6S)-4-amino-5-hydroxy-6-methyltetrahydro-2H-pyran-2-yloxy)-2,5,12-trihydroxy-7-methoxy-6,11-dioxo-1,2,3,4,6,11-hexahydrotetracen-2-yl)-2-hydroxyethylideneaminooxy)acetamide)decaacetate at 1 mM in presence of glutathione at 1 min post dose by MALDI-TOF-mass spectroscopic analysis. In short, it runs like this:
(§4)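 Conjugate at 1 mM in DPBS pH 7.4 with 10 mM glutathione (tenfold excess), 37°C, shaking at 300 rpm. Disulfide reduction followed by HPLC at 480 nm over 24 h. Cleavage products identified by MALDI-TOF MS.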

Data set [15] in a line: Drug uptake in nucleus of human adriamycin-resistant Kelly cells at 10 uM after 72 hrs by DRAQ5-staining based fluorescence confocal microscopic method. The class given is ADME. In short, it runs like this:
(§5)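 Kelly-WT or Kelly-ADR cells exposed 72 h to 10 µM drug. Nuclei counterstained with 5 µM DRAQ5 for 5 min before live confocal imaging at 37°C, 5 % CO2. Nuclear localization scored by overlay (colocalization) with the DRAQ5 signal.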

Data set [16] is described as follows: Drug uptake in cytosol of human Kelly cells at 10 uM after 72 hrs by fluorescence confocal microscopic method. Format: ADME. In short, it runs like this: as §3
Data set [17] can be described thus: Potency index, ratio of doxorubicin IC50 to compound IC50 for human adriamycin-resistant Kelly cells. Format: functional.
Data set [18] is described as follows: Drug uptake in human Kelly cell membrane at 10 uM after 24 hrs by fluorescence confocal microscopic method. The class given is ADME, cell-based. In short, it runs like this: as §3
Data set [19] in a line: Drug uptake in nucleus of human Kelly cells at 10 uM after 72 hrs by DRAQ5-staining based fluorescence confocal microscopic method. The class given is ADME. In short, it runs like this:
as §5

Data set [20] can be described thus: Drug uptake in adriamycin-resistant human Kelly cell membranes at 10 uM after 72 hrs by fluorescence confocal microscopic method. The class given is ADME. In short, it runs like this: as §3
Data set [21] can be described thus: Stability of the compound at pH 5 assessed as doxorubicin formation. Format: physicochemical. The settings on record: buffer.
Data set [22] in a line: Drug level treated with (S,S,R,S,S,S,E)-N,N'-((6S,9S,12S,15S,18S,21S,24S,27S)-30-acetamido-1-amino-6-carbamoyl-9,12,15,18,21,24,27-heptakis(3-guanidinopropyl)-1-imino-8,11,14,17,20,23,26,29,37-nonaoxo-32,33-dithia-2,7,10,13,16,19,22,25,28,36-decaazadotetracontane-38,42-diyl)bis(2-((E)-1-((2S,4S)-4-((2R,4S,5S,6S)-4-amino-5-hydroxy-6-methyltetrahydro-2H-pyran-2-yloxy)-2,5,12-trihydroxy-7-methoxy-6,11-dioxo-1,2,3,4,6,11-hexahydrotetracen-2-yl)-2-hydroxyethylideneaminooxy)acetamide)decaacetate at 1 mM in presence of glutathione at 3 hrs post dose by MALDI-TOF-mass spectroscopic analysis. The essentials:
as §4

Data set [23] can be described thus: Drug level treated with (S,S,R,S,S,S,E)-N,N'-((6S,9S,12S,15S,18S,21S,24S,27S)-30-acetamido-1-amino-6-carbamoyl-9,12,15,18,21,24,27-heptakis(3-guanidinopropyl)-1-imino-8,11,14,17,20,23,26,29,37-nonaoxo-32,33-dithia-2,7,10,13,16,19,22,25,28,36-decaazadotetracontane-38,42-diyl)bis(2-((E)-1-((2S,4S)-4-((2R,4S,5S,6S)-4-amino-5-hydroxy-6-methyltetrahydro-2H-pyran-2-yloxy)-2,5,12-trihydroxy-7-methoxy-6,11-dioxo-1,2,3,4,6,11-hexahydrotetracen-2-yl)-2-hydroxyethylideneaminooxy)acetamide)decaacetate at 1 mM in presence of glutathione after 24 hrs by MALDI-TOF-mass spectroscopic analysis. In short, it runs like this: as §4

Calls of active or inactive are those of the source. The rule behind the calls is not given here.

Consider `COc1cccc2c1C(=O)c1c(O)c3c(c(O)c1C2=O)C[C@@](O)(C(=O)CO)C[C@@H]3O[C@H]1C[C@H](N)[C@H](O)[C@H](C)O1` [DOXORUBICIN], for which the IC50 (in general, the concentration that inhibits the measured activity by half) in [1] turned out to be 0.18 µM; in data set [5], 6.57 µM. For the same compound, the midpoint of the response in [2], the EC50, lay at 1.16 µM. Moreover, binding in data set [2] was characterised by a dissociation constant (Kd) of 1.13 µM. The Drug uptake entry in data set [3] is reported as “Not Active”; in data set [4] it was “Active”; in [6], “Active”; in data set [7] it was “Not Active”; in [8], “Active”; in data set [9], “Active”. In addition, the Drug uptake entry in [10] is “Active”. The result in data set [11] was inactive.

Consider `CC(=O)N[C@@H](CS)C(=O)N[C@@H](CCCNC(=N)N)C(=O)N[C@@H](CCCNC(=N)N)C(=O)N[C@@H](CCCNC(=N)N)C(=O)N[C@@H](CCCNC(=N)N)C(=O)N[C@@H](CCCNC(=N)N)C(=O)N[C@@H](CCCNC(=N)N)C(=O)N[C@@H](CCCNC(=N)N)C(=O)N[C@@H](CCCNC(=N)N)C(N)=O`, for which the half-inhibitory concentration (IC50) (in data set [1]; in the data set on MCF7; in data set [5]) was no less than 100 µM each time.

On to `COc1cccc2c1C(=O)c1c(O)c3c(c(O)c1C2=O)C[C@@](O)(/C(CO)=N/OCC(=O)NCCCC[C@H](NC(=O)CO/N=C(\CO)[C@]1(O)Cc2c(O)c4c(c(O)c2[C@@H](O[C@H]2C[C@H](N)[C@H](O)[C@H](C)O2)C1)C(=O)c1c(OC)cccc1C4=O)C(=O)NCCSSc1ccccn1)C[C@@H]3O[C@H]1C[C@H](N)[C@H](O)[C@H](C)O1`, for which the half-maximal inhibitory concentration (IC50) in data set [1] is 1.79 µM; with MCF7, 6.73 µM; in data set [5], 7.33 µM. Besides, in [2], the response was half-maximal at 0.15 µM (EC50). The same compound gave a Ka in data set [2] of 7.9 ×10⁶ /M. Also, in [2], the Kd (commonly the concentration at which binding is half-saturated) was determined as 0.126 µM. Besides, the Ratio EC50 in data set [12] is 10. The Ratio in [13] turned out to be 10. Further, in [11], the outcome was inactive.

For the compound `COc1cccc2c1C(=O)c1c(O)c3c(c(O)c1C2=O)C[C@@](O)(/C(CO)=N/OCC(=O)NCCCC[C@H](NC(=O)CO/N=C(\CO)[C@]1(O)Cc2c(O)c4c(c(O)c2[C@@H](O[C@H]2C[C@H](N)[C@H](O)[C@H](C)O2)C1)C(=O)c1c(OC)cccc1C4=O)C(=O)NCCS)C[C@@H]3O[C@H]1C[C@H](N)[C@H](O)[C@H](C)O1`, the Drug metabolism entry in [14] was “Metabolite detected”.

Regarding `CC(=O)O.CC(=O)O.CC(=O)O.CC(=O)O.CC(=O)O.CC(=O)O.CC(=O)O.CC(=O)O.CC(=O)O.CC(=O)O.COc1cccc2c1C(=O)c1c(O)c3c(c(O)c1C2=O)C[C@@](O)(/C(CO)=N/OCC(=O)NCCCC[C@H](NC(=O)CO/N=C(\CO)[C@]1(O)Cc2c(O)c4c(c(O)c2[C@@H](O[C@H]2C[C@H](N)[C@H](O)[C@H](C)O2)C1)C(=O)c1c(OC)cccc1C4=O)C(=O)NCCSSC[C@H](NC(C)=O)C(=O)N[C@@H](CCCNC(=N)N)C(=O)N[C@@H](CCCNC(=N)N)C(=O)N[C@@H](CCCNC(=N)N)C(=O)N[C@@H](CCCNC(=N)N)C(=O)N[C@@H](CCCNC(=N)N)C(=O)N[C@@H](CCCNC(=N)N)C(=O)N[C@@H](CCCNC(=N)N)C(=O)N[C@@H](CCCNC(=N)N)C(N)=O)C[C@@H]3O[C@H]1C[C@H](N)[C@H](O)[C@H](C)O1`, the IC50 worked out at 2.47 µM in [1], 3.66 µM in the data set on MCF7 and 2.76 µM in [5]. The Drug uptake entry in data set [15], in data set [16], in [6], in [7], in data set [8] and in data set [18] was “Active” throughout. The Drug uptake entry in [19], in [20] and in data set [9] was “Active” each time. For the same compound, in data set [17], the “Ratio IC50” value is 3. In data set [21], the Stability result is listed as “Stable”.

In the case of `COc1cccc2c1C(=O)c1c(O)c3c(c(O)c1C2=O)C[C@@](O)(/C(CO)=N/OCC(=O)NCCCC[C@H](NC(=O)CO/N=C(\CO)[C@]1(O)Cc2c(O)c4c(c(O)c2[C@@H](O[C@H]2C[C@H](N)[C@H](O)[C@H](C)O2)C1)C(=O)c1c(OC)cccc1C4=O)C(=O)NCCSSC[C@H](NC(=O)CC[C@@H](N)C(=O)O)C(=O)NCC(=O)O)C[C@@H]3O[C@H]1C[C@H](N)[C@H](O)[C@H](C)O1`, the Drug metabolism result in data set [22] is recorded as “Metabolite detected”.

For the compound `COc1cccc2c1C(=O)c1c(O)c3c(c(O)c1C2=O)C[C@@](O)(/C(CO)=N/OCC(=O)NCCCC[C@H](NC(=O)CO/N=C(\CO)[C@]1(O)Cc2c(O)c4c(c(O)c2[C@@H](O[C@H]2C[C@H](N)[C@H](O)[C@H](C)O2)C1)C(=O)c1c(OC)cccc1C4=O)C(=O)NCCSSCCNC(=O)[C@H](CCCCNC(=O)CO/N=C(\CO)[C@]1(O)Cc2c(O)c4c(c(O)c2[C@@H](O[C@H]2C[C@H](N)[C@H](O)[C@H](C)O2)C1)C(=O)c1c(OC)cccc1C4=O)NC(=O)CO/N=C(\CO)[C@]1(O)Cc2c(O)c4c(c(O)c2[C@@H](O[C@H]2C[C@H](N)[C@H](O)[C@H](C)O2)C1)C(=O)c1c(OC)cccc1C4=O)C[C@@H]3O[C@H]1C[C@H](N)[C@H](O)[C@H](C)O1`, the Drug metabolism result in data set [23] is “Metabolite detected”.
